Assay results taken from the EternaBench riboswitch data.

Tested on: MS2 coat protein
Assay: apparent Kd, MS2 coat protein; higher = weaker binding; RNA-MaP array; FMN 200 µM where present
How it was run: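 Each design was made on Illumina sequencing-chip clusters by stalled E. coli RNA polymerase and titrated with SNAP-549-labelled MS2 coat protein from 0.7 or 1.5 nM, doubling to 3 µM, in the absence and then the presence of constant ligand. The buffer was 100 mM Tris-HCl pH 7.5, 80 mM KCl, 4 mM MgCl2, BSA, DTT, yeast tRNA and Tween-20. The apparent Kd is the median of filtered per-cluster fits of binding curves, with green signal normalised to red-channel RNA signal and control-cluster median Fmax.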

[1] = designed as: OFF switch for flavin mononucleotide, no ligand
[2] = ligand present: flavin mononucleotide, designed as: OFF switch for flavin mononucleotide
[3] = designed as: ON switch for flavin mononucleotide, no ligand
[4] = ligand present: flavin mononucleotide, designed as: ON switch for flavin mononucleotide

Row | Sequence | apparent Kd [1] [nM] | apparent Kd [2] [nM] | apparent Kd [3] [nM] | apparent Kd [4] [nM]
1 | UUAUAUAGAGUGAGGAUAUGCUGGUCCUUGGAUCAGCAGAAGGCACAUGAGGAUCACCCAUGUAAUAUAAUAUU | 22.4 | 42 |  | 
2 | ACCAGCGAUAUUUCGGUGAGUCAACCAGAAGGGACGAAGCCACAUGAGGAUCACCCAUGUCACUGUCAGGAUAUGGGAAGCGAC |  |  | 364 | 29.5
3 | GCAGCGCUUGACAUGAGGAUCACCCAUGUUAGAUUGUUAAGUCAGGAUAUAGUCUAGAAACUAGACUAGAAGGGAUUUGCUGCU |  |  | 7.18 | 6.14
4 | AAAAGUUCAGGAUAUACAUGAGGAUCACCCAUGUAGAAAGGAAGUGUAAAAAAAAAGUGUAGAAGGGAGCAUGA | 31.7 | 29.1 |  | 
5 | CAGAAGUCAGGAUAUGCUGCUCGUCACUUGCGUGAUGAGUAGCAGAAGGGACAUGAGGAUCACCCAUGUAAAGA | 63.1 | 113 |  | 
6 | GGGUACAUCGGAGGAUAUCAUGUAAAUACAUGAGGAUCACCCAUGUCGAUGGAGACAUCGGAGAUUAAGAAGGCCGAUGUACCG |  |  | 801 | 842
7 | GAGCUAUGAGGAUAUGCAUAUAUACGGAUUCGUGUGGUACUACAUGAGGAUCACCCAUGUAGAAGGCGUGGCUG | 19 | 20.8 |  | 
8 | GGAGCCGGUACUGAGGAUAUUCAUAUUAAAACAUGAGGAUCACCCAUGUAGGCCAGAAGGCCUUGGGAGAAGGCAGGCCAGCUCG |  |  | 378 | 31.4
9 | AUGGUUGUCGUAGGAUAUGUAGGAUAUUCCUACAUGAGGAUCACCCAUGUUCGCAUGGAAGAAGGACGGAAGGACGAUGACCAU |  |  | 194 | 132
10 | UUAAUAAAGUAAGGAUAUACAUGAGGAUCUCUCGUAGAAGGUACUAUACAUGAGGAUCACCCAUGUGCCGGUCCGUAGACUGGA |  |  | 387 | 796
11 | CAGGUAGACUGAGGAUAUACAUGACUUAGUCUAUCUAGGUCAUAAACCACAUGAGGAUCACCCAUGUAGAAGGCAGUCUGCCUG | 17 | 19.8 |  | 
12 | GCAGCAUAUGCAGGAUAUCAGCACGUGUAGUGCUGAGAAGGGCACAUGAGGAUCACCCAUGUGAUCAAUUAAUAUAUAUGCUGC | 6.36 | 16.4 |  | 
13 | AAAACAGAUGGAGGAUAUAGUGUAUGGGCCGUAACGGGAGUAUCGCGCAGACUAGAAGGCCAUUUACAUGAGGAUCACCCAUGU |  |  | 164 | 56.5
14 | AUUUGAAAGUCAGGAUAUGGUAGAUUAUUCUUAUCAGAAGGGAUUAUUAUACUCAAGUACAUGAGGAUCACCCAUGUUAAAUCA |  |  | 22.6 | 13
15 | CGUCAUUACUCAGGAUAUGCACCAUACUUGAGGGCAGAAGGGAGUACAUGAGGAUCACCCAUGUACUAUGGGCGCCUAAGAGGU | 8.26 | 45.1 |  | 
16 | UUGGACGUCGUAGGAUAUGUAGGAUAAUCCUACAUGAGGAUCACCCAUGUUGACAUGGAAGAAGGACAGAAGGACGAUGUCCAU |  |  | 1120 | 87.5
17 | UUACUAUUACAGAAGGUUAAAUAAUAUAUAAAUGAAGGAUAUGUAACAUGAGGAUCACCCAUGUUUCACCCAUAUGAGGAUCAC | 8.49 | 7.99 |  | 
18 | GGUUGUCAUAGUCAUCCUUUCCGUACAUGAGGAUCACCCAUGUAGGAUAUGCUGCUCUCGGUGUGGCAGAAGGGCGUGUGUCUU | 17.8 | 18.9 |  | 
19 | UUUGUUUUGCAAGGAUAUGUUUAAUUUUAUUUUCCUUACACAUGAGGAUCACCCAUGUUAUUCUUACAGAAGGUGCGUAAUUUG | 165 | 166 |  | 
20 | UUGGACGUCGUAGGAUAUGUAGGAUAUUCCUACAUGAGGAUCACCCAUGUGGACAUGGAAGAAGGACAGAAGGACGAUGUCCAU |  |  | 63.7 | 4.7
21 | CGUGCGUAUGUGAGGAUAUGCUGGUCCUUGGCUCGGCAGAAGGCACAUGAGGAUCACCCAUGUGGUGUCGUACU | 69 | 179 |  | 
22 | GUUUACGUGGAAGGAUAUACAUUUGACAUCCUGAUGCGCGCAAUACCCACAUGAGGAUCACCCAUGUAGAAGGUCUGCGAAAGA | 14.7 | 18.4 |  | 
23 | ACUAGAUGAGGAUAUGCAUAUUUUCGUGUUCUUCUAGAUUAACAUGAGGAUCACCCAUGUAGAAGGCGUCAUUA | 16.5 | 20.3 |  | 
